Laboratory results from ChEMBL document CHEMBL3044834, “Novel protoporphyrinogen oxidase inhibitors: 3H-pyrazolo[3,4-d][1,2,3]triazin-4-one derivatives” (J Agric Food Chem, 2008).

Tested on: Digitaria sanguinalis
Test: Herbicidal activity against Digitaria sanguinalis (hairy crabgrass) assessed as inhibition of fresh weed plant weight at 1500 g/ha using pre-emergence treatment protocol
Type: functional

Row | Structure (SMILES) | inhibition at 1500 g/ha [%]
1 | C=C(Cl)COc1cc(-n2nnc3c(cnn3C)c2=O)c(F)cc1Cl | 0
2 | CCCCCOc1cc(-n2nnc3c(cnn3C)c2=O)c(F)cc1Cl | 0
3 | COc1cc(-n2nnc3c(cnn3C)c2=O)c(F)cc1Cl | 0
4 | C#CCN1C(=O)COc2cc(F)c(-n3nnc4c(c(C)nn4C)c3=O)cc21 | 57
5 | C=CCN1C(=O)COc2cc(F)c(-n3nnc4c(cnn4C)c3=O)cc21 | 0
6 | Cn1ncc2c(=O)n(-c3cc(O)c(Cl)cc3F)nnc21 | 0
7 | COCCOCOc1cc(-n2nnc3c(cnn3C)c2=O)c(F)cc1Cl | 2.3
8 | Cn1ncc2c(=O)n(-c3cc(OC/C=C/Cl)c(Cl)cc3F)nnc21 | 1.4
9 | Cn1ncc2c(=O)n(-c3cc(OCC#N)c(Cl)cc3F)nnc21 | 2.3
10 | C#CCOc1cc(-n2nnc3c(c(C(F)(F)F)nn3C)c2=O)c(F)cc1Cl | 6.7

Tested on: Amaranthus retroflexus
Test: Herbicidal activity against Amaranthus retroflexus assessed as inhibition of fresh weed plant weight at 1500 g/ha using post-emergence treatment protocol
Type: functional
In short: (§1)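 Test compounds made up as emulsions by dissolving in 100 µL N,N-dimethylformamide, then adding a little Tween 20 and water. For post-emergence, weed seedlings at one leaf and one stem were sprayed at the same rates as the pre-emergence test. Fresh weight was recorded 15 days after treatment and expressed as percent inhibition versus controls. All treatments were run in triplicate.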

Row | Structure (SMILES) | inhibition at 1500 g/ha [%]
11 | C=C(Cl)COc1cc(-n2nnc3c(cnn3C)c2=O)c(F)cc1Cl | 54.1
12 | CCCCCOc1cc(-n2nnc3c(cnn3C)c2=O)c(F)cc1Cl | 23.2
13 | COc1cc(-n2nnc3c(cnn3C)c2=O)c(F)cc1Cl | 37.5
14 | C#CCN1C(=O)COc2cc(F)c(-n3nnc4c(c(C)nn4C)c3=O)cc21 | 0
15 | C=CCN1C(=O)COc2cc(F)c(-n3nnc4c(cnn4C)c3=O)cc21 | 20.3
16 | Cn1ncc2c(=O)n(-c3cc(O)c(Cl)cc3F)nnc21 | 25.1
17 | COCCOCOc1cc(-n2nnc3c(cnn3C)c2=O)c(F)cc1Cl | 74.9
18 | Cn1ncc2c(=O)n(-c3cc(OC/C=C/Cl)c(Cl)cc3F)nnc21 | 14
19 | Cn1ncc2c(=O)n(-c3cc(OCC#N)c(Cl)cc3F)nnc21 | 100
20 | C#CCOc1cc(-n2nnc3c(c(C(F)(F)F)nn3C)c2=O)c(F)cc1Cl | 5.5

Tested on: Amaranthus retroflexus
Test: Herbicidal activity against Amaranthus retroflexus assessed as inhibition of fresh weed plant weight at 1500 g/ha using pre-emergence treatment protocol
Type: functional

Row | Structure (SMILES) | inhibition at 1500 g/ha [%]
21 | C=C(Cl)COc1cc(-n2nnc3c(cnn3C)c2=O)c(F)cc1Cl | 11
22 | CCCCCOc1cc(-n2nnc3c(cnn3C)c2=O)c(F)cc1Cl | 0
23 | COc1cc(-n2nnc3c(cnn3C)c2=O)c(F)cc1Cl | 40.5
24 | C#CCN1C(=O)COc2cc(F)c(-n3nnc4c(c(C)nn4C)c3=O)cc21 | 30
25 | C=CCN1C(=O)COc2cc(F)c(-n3nnc4c(cnn4C)c3=O)cc21 | 30.6
26 | Cn1ncc2c(=O)n(-c3cc(O)c(Cl)cc3F)nnc21 | 23.7
27 | COCCOCOc1cc(-n2nnc3c(cnn3C)c2=O)c(F)cc1Cl | 51.8
28 | Cn1ncc2c(=O)n(-c3cc(OC/C=C/Cl)c(Cl)cc3F)nnc21 | 0
29 | Cn1ncc2c(=O)n(-c3cc(OCC#N)c(Cl)cc3F)nnc21 | 40.5
30 | C#CCOc1cc(-n2nnc3c(c(C(F)(F)F)nn3C)c2=O)c(F)cc1Cl | 15.5

Tested on: Digitaria sanguinalis
Test: Herbicidal activity against Digitaria sanguinalis (hairy crabgrass) assessed as inhibition of fresh weed plant weight at 1500 g/ha using post-emergence treatment protocol
Type: functional
In short: as §1

Row | Structure (SMILES) | inhibition at 1500 g/ha [%]
31 | C=C(Cl)COc1cc(-n2nnc3c(cnn3C)c2=O)c(F)cc1Cl | 0
32 | CCCCCOc1cc(-n2nnc3c(cnn3C)c2=O)c(F)cc1Cl | 0
33 | COc1cc(-n2nnc3c(cnn3C)c2=O)c(F)cc1Cl | 20.6
34 | C#CCN1C(=O)COc2cc(F)c(-n3nnc4c(c(C)nn4C)c3=O)cc21 | 0
35 | C=CCN1C(=O)COc2cc(F)c(-n3nnc4c(cnn4C)c3=O)cc21 | 27
36 | Cn1ncc2c(=O)n(-c3cc(O)c(Cl)cc3F)nnc21 | 9.2
37 | COCCOCOc1cc(-n2nnc3c(cnn3C)c2=O)c(F)cc1Cl | 0
38 | Cn1ncc2c(=O)n(-c3cc(OC/C=C/Cl)c(Cl)cc3F)nnc21 | 0
39 | Cn1ncc2c(=O)n(-c3cc(OCC#N)c(Cl)cc3F)nnc21 | 0
40 | C#CCOc1cc(-n2nnc3c(c(C(F)(F)F)nn3C)c2=O)c(F)cc1Cl | 0

Tested on: Brassica rapa subsp. oleifera
Test: Herbicidal activity against Brassica rapa subsp. oleifera assessed as inhibition of fresh weed plant weight at 1500 g/ha using post-emergence treatment protocol
Type: functional
In short: as §1

Row | Structure (SMILES) | inhibition at 1500 g/ha [%]
41 | C=C(Cl)COc1cc(-n2nnc3c(cnn3C)c2=O)c(F)cc1Cl | 0
42 | CCCCCOc1cc(-n2nnc3c(cnn3C)c2=O)c(F)cc1Cl | 6.1
43 | COc1cc(-n2nnc3c(cnn3C)c2=O)c(F)cc1Cl | 28.3
44 | C#CCN1C(=O)COc2cc(F)c(-n3nnc4c(c(C)nn4C)c3=O)cc21 | 0
45 | C=CCN1C(=O)COc2cc(F)c(-n3nnc4c(cnn4C)c3=O)cc21 | 20.9
46 | Cn1ncc2c(=O)n(-c3cc(O)c(Cl)cc3F)nnc21 | 27.9
47 | COCCOCOc1cc(-n2nnc3c(cnn3C)c2=O)c(F)cc1Cl | 28
48 | Cn1ncc2c(=O)n(-c3cc(OC/C=C/Cl)c(Cl)cc3F)nnc21 | 2.9
49 | Cn1ncc2c(=O)n(-c3cc(OCC#N)c(Cl)cc3F)nnc21 | 31.3
50 | C#CCOc1cc(-n2nnc3c(c(C(F)(F)F)nn3C)c2=O)c(F)cc1Cl | 32.7

Tested on: Brassica rapa subsp. oleifera
Test: Herbicidal activity against Brassica rapa subsp. oleifera assessed as inhibition of fresh weed plant weight at 1500 g/ha using pre-emergence treatment protocol
Type: functional

Row | Structure (SMILES) | inhibition at 1500 g/ha [%]
51 | C=C(Cl)COc1cc(-n2nnc3c(cnn3C)c2=O)c(F)cc1Cl | 0
52 | CCCCCOc1cc(-n2nnc3c(cnn3C)c2=O)c(F)cc1Cl | 13.9
53 | COc1cc(-n2nnc3c(cnn3C)c2=O)c(F)cc1Cl | 0
54 | C#CCN1C(=O)COc2cc(F)c(-n3nnc4c(c(C)nn4C)c3=O)cc21 | 44.4
55 | C=CCN1C(=O)COc2cc(F)c(-n3nnc4c(cnn4C)c3=O)cc21 | 17.5
56 | Cn1ncc2c(=O)n(-c3cc(O)c(Cl)cc3F)nnc21 | 0
57 | COCCOCOc1cc(-n2nnc3c(cnn3C)c2=O)c(F)cc1Cl | 0
58 | Cn1ncc2c(=O)n(-c3cc(OC/C=C/Cl)c(Cl)cc3F)nnc21 | 0
59 | Cn1ncc2c(=O)n(-c3cc(OCC#N)c(Cl)cc3F)nnc21 | 0
60 | C#CCOc1cc(-n2nnc3c(c(C(F)(F)F)nn3C)c2=O)c(F)cc1Cl | 21.6

Tested on: Echinochloa crus-galli
Test: Herbicidal activity against Echinochloa crus-galli (barnyard grass) assessed as inhibition of fresh weed plant weight at 1500 g/ha using pre-emergence treatment protocol
Type: functional

Row | Structure (SMILES) | inhibition at 1500 g/ha [%]
61 | C=C(Cl)COc1cc(-n2nnc3c(cnn3C)c2=O)c(F)cc1Cl | 15.9
62 | CCCCCOc1cc(-n2nnc3c(cnn3C)c2=O)c(F)cc1Cl | 1.1
63 | COc1cc(-n2nnc3c(cnn3C)c2=O)c(F)cc1Cl | 11.3
64 | C#CCN1C(=O)COc2cc(F)c(-n3nnc4c(c(C)nn4C)c3=O)cc21 | 15.8
65 | C=CCN1C(=O)COc2cc(F)c(-n3nnc4c(cnn4C)c3=O)cc21 | 24.4
66 | Cn1ncc2c(=O)n(-c3cc(O)c(Cl)cc3F)nnc21 | 3.5
67 | COCCOCOc1cc(-n2nnc3c(cnn3C)c2=O)c(F)cc1Cl | 5.6
68 | Cn1ncc2c(=O)n(-c3cc(OC/C=C/Cl)c(Cl)cc3F)nnc21 | 9.7
69 | Cn1ncc2c(=O)n(-c3cc(OCC#N)c(Cl)cc3F)nnc21 | 17.5
70 | C#CCOc1cc(-n2nnc3c(c(C(F)(F)F)nn3C)c2=O)c(F)cc1Cl | 0

Tested on: Echinochloa crus-galli
Test: Herbicidal activity against Echinochloa crus-galli (barnyard grass) assessed as inhibition of fresh weed plant weight at 1500 g/ha using post-emergence treatment protocol
Type: functional
In short: as §1

Row | Structure (SMILES) | inhibition at 1500 g/ha [%]
71 | C=C(Cl)COc1cc(-n2nnc3c(cnn3C)c2=O)c(F)cc1Cl | 31.1
72 | CCCCCOc1cc(-n2nnc3c(cnn3C)c2=O)c(F)cc1Cl | 15.3
73 | COc1cc(-n2nnc3c(cnn3C)c2=O)c(F)cc1Cl | 1
74 | C#CCN1C(=O)COc2cc(F)c(-n3nnc4c(c(C)nn4C)c3=O)cc21 | 0
75 | C=CCN1C(=O)COc2cc(F)c(-n3nnc4c(cnn4C)c3=O)cc21 | 9.1
76 | Cn1ncc2c(=O)n(-c3cc(O)c(Cl)cc3F)nnc21 | 13.2
77 | COCCOCOc1cc(-n2nnc3c(cnn3C)c2=O)c(F)cc1Cl | 43.6
78 | Cn1ncc2c(=O)n(-c3cc(OC/C=C/Cl)c(Cl)cc3F)nnc21 | 11.1
79 | Cn1ncc2c(=O)n(-c3cc(OCC#N)c(Cl)cc3F)nnc21 | 32.6
80 | C#CCOc1cc(-n2nnc3c(c(C(F)(F)F)nn3C)c2=O)c(F)cc1Cl | 2.4
